Rows were chosen to be rich in hits. Some 1.3% of all compounds tested hit in one or more screens of this group.
AF4-AF9 inh: inhibitors of AF4 peptide binding to AF9, primary screen, biochemical, AlphaScreen, biotin-AF4 peptide, FLAG-AF9, single point | inhibition, % at 10 µM | 0.47% of 350,000 active;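 active = every replicate reaching a set inhibition limit, whatever the replicate mean, cut at about 25% in these data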;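 note: 0% = plate neutral control median and 100% = total signal loss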
SIRT5 block: SIRT5 desuccinylase inhibitors, primary screen, biochemical, fluorescence imaging, single point, set 5 | NAD-dependent protein deacylase sirtuin-5, mitochondrial (Homo sapiens), Q9NXA8 | Purified SirT5, succinyl-peptide AMC, trypsin-coupled fluorescence | inhibition, % at 15 µM | 1.1% of 330,000 active | AID 652115, 2013; in the data active = inhibition above about 15%
ERp5 inh: inhibitors of ERp5-driven insulin aggregation, primary screen, biochemical, turbidity, absorbance 650 nm, single point; Protein disulfide-isomerase A6 (Homo sapiens), Q15084; 90 min; inhibition, % at 9.99 µM; 0.05% of 350,000 active; AID 651711, 2012;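 active = mean replicate inhibition above about 25%, with every replicate also reaching it, limit read from the data, passing the limit was not always enough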
FN deposition inh: inhibitors of fibronectin matrix deposition, primary screen, AH1F cells, Alexa488-fibronectin fluorescence, plate reader | 0.086% of 350,000 active | AH1F fibroblasts, overnight | inhibition, % at 12.6 µM | AID 743247, 2014;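 active = mean inhibition across replicates of 30% or more, regardless of how many single replicates reach that level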;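 note: positive control wells lacked labelled fibronectin entirely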
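Assay system: AH1F fibroblasts / Quantity: 10000 cells per well / Medium: DMEM plus 2% serum, read in PBS / Reagent: labelled fibronectin 24 nM / Dosing: single dose, pinned / Times: 1 h cell attachment, overnight exposure to compound and label / Signal: fluorescence, ex 485 nm, em 525 nm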
PDI inh: inhibitors of human PDI, primary screen, biochemical, turbidity, single point, plate reader | PDI insulin aggregation turbidity, A650, 90 min | inhibition, % at 10 µM | 0.052% of 350,000 active;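 active = mean inhibition across replicates of 30% or more, whatever share of single replicates reach that level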
Target sequence (P07237 whole entry, looked up): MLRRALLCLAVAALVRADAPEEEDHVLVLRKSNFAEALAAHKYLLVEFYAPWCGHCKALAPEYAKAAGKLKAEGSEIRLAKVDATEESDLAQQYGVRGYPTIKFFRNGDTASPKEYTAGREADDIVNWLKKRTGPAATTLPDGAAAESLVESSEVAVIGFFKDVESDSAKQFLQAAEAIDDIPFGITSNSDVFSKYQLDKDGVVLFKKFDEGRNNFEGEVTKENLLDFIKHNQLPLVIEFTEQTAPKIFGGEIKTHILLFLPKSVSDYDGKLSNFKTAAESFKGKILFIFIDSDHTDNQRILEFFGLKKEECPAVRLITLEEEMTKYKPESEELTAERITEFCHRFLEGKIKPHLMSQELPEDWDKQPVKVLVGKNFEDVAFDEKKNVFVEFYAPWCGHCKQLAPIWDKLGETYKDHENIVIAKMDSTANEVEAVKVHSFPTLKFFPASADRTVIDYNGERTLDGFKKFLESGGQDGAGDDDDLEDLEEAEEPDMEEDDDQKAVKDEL
* marks the source's active call; other numbers are inactive results; . = no result shown.

SMILES | AF4-AF9 inh | SIRT5 block | ERp5 inh | FN deposition inh | PDI inh
OC(CNCc1ccccc1)COc1ccccc1 (stereo unspecified) | . | 24.0* | -0.2 | -15.7 | -1.2
CC(C)(C)S(=O)N1Cc2cc(=O)n(Cc3ccccc3)c(CCO)c2[C@H]1CCO (stereo partly specified) | 0.0 | 26.0* | 2.1 | 11.5 | 1.5
C#CCNC(=O)C[C@@H]1C[C@@]2(C(=O)OCC)CCCC=C2N(CCCCCCCC)C1=O | 0.4 | 16.9* | -1.4 | . | .
CC(=O)c1cn(CC(=O)Nc2cccc(C)c2C)c2ccccc12 | -2.2 | 22.0* | 3.2 | 1.4 | 3.0
CCOC(=O)N1CCC(NC(=O)c2cc(S(=O)(=O)N3CCC4(CC3)OCCO4)ccc2F)CC1 | . | . | . | -9.8 | 4.8
COc1ccccc1N1CCN(C(C)C(=O)N2CC(C)OC(C)C2)CC1 (stereo unspecified) | 4.3 | 19.8* | -4.9 | . | -2.0
O=C(C[C@H]1C[C@@H]2c3cc(NC(=O)C4CCC4)ccc3O[C@@H]2[C@@H](CO)O1)NCc1ccc(-c2ccccc2)cc1 | -0.9 | 23.0* | 0.2 | 4.7 | .
Cc1cccc(-c2noc(CN(C)C(=O)c3ccco3)n2)c1 | -3.7 | 51.9* | 2.4 | -3.4 | 1.3
O=C(Nc1ccccc1Cl)c1sccc1-c1ccccc1 | -2.7 | 79.4* | 1.8 | 7.1 | 4.5
CCNCc1cc(Br)c(OCC(=O)Nc2ccccc2)c(OC)c1 | . | . | . | -0.9 | -1.3
C[C@@H]1CN([C@H](C)CO)C(=O)c2cc(NC(=O)CCC(F)(F)F)ccc2O[C@@H](C)CCCCO[C@@H]1CN(C)Cc1ccc(C(F)(F)F)cc1 | 1.1 | 21.2* | -5.9 | . | .
Oc1ccc(N2CCN(Cc3cc4c(cc3Br)OCCO4)CC2)cc1 | 11.8 | 1.6 | 0.2 | -10.1 | 76.4*
CCCCC(=O)Nc1nnc(SCC(=O)NC2CCCC2)s1 | . | . | . | -1.0 | -2.4
CCSc1nnc([C@H](Cc2c[nH]c3ccccc23)NC(=O)OC(C)(C)C)o1 | . | . | . | 3.7 | 49.3*
COc1ccc(S(=O)(=O)Nc2ccc3c(c2)CC(=O)N([C@@H](C)CO)C[C@@H](C)[C@H](CN(C)Cc2ccc(C(F)(F)F)cc2)O3)cc1 | 1.2 | 23.8* | -1.8 | -4.7 | .
COCC(=O)N1[C@H](CO)[C@@H](c2ccccc2)[C@@H]1CNC(=O)c1ccccn1 | 0.0 | 15.1* | -0.4 | 2.9 | .
Cc1ccc(-n2nc(C)c3c(C)c(CCC(=O)Nc4ccc(CN5CCCC5)cc4)c(C)nc32)cc1 | 27.0* | 3.1 | 4.5 | 7.4 | 8.2
O=c1oc(CCO)cc2ccc(C#Cc3ccsc3)cc12 | -3.9 | 16.9* | 2.3 | -4.0 | 1.4
CCOc1ccc2ccccc2c1C(=O)N1CCN(c2ccccc2)CC1 | -85.6 | 18.5* | -5.0 | . | 5.7
Cc1ccc(S(=O)(=O)Nc2ccc3c(c2)C(=O)N([C@H](C)CO)C[C@@H](C)[C@H](CN(C)S(=O)(=O)c2ccc(Cl)cc2)O3)cc1 | -3.0 | 16.0* | -6.0 | . | .
COc1ccc(NC(=O)N(C)C[C@H]2Oc3ccc(NS(=O)(=O)c4ccccc4)cc3C(=O)N([C@@H](C)CO)C[C@@H]2C)cc1 | -0.4 | -0.6 | 33.2* | . | .
OC[C@@H]1[C@@H](c2ccccc2)C2(CN(Cc3nccs3)C2)N1CCC(F)(F)F | 1.7 | 1.0 | -4.4 | . | .
C[C@H](O)C#Cc1ccc2c(c1)O[C@@H](CN(C)Cc1ccc(-c3ccccc3)cc1)[C@@H](C)CN([C@@H](C)CO)S2(=O)=O | 2.5 | 30.2* | -6.2 | . | .
COc1ccc(S(=O)(=O)Nc2ccc3c(c2)C(=O)N([C@@H](C)CO)C[C@@H](C)[C@H](CN(C)C(=O)Nc2ccc(F)cc2)OCCCC[C@@H](C)O3)cc1 | -0.4 | 8.1 | -3.0 | . | .
CN1CC(=O)Nc2ccccc2C1=O | 1.2 | -2.2 | 2.8 | -3.9 | -8.5
SMILES | AF4-AF9 inh | SIRT5 block | ERp5 inh | FN deposition inh | PDI inh
Cc1c(OCc2ccccc2)c(=O)ccn1Cc1ccccc1 | . | . | . | . | -3.8
CN1/C(=C/C(=S)NC(=O)C2CCC2)C(C)(C)c2ccccc21 | 7.8 | 15.0* | 0.9 | . | 0.5
Cc1noc(C)c1CSCC(=O)N(C)CC(=O)Nc1ccccc1C(F)(F)F | -3.8 | -1.2 | -3.7 | 4.1 | 9.8
COc1cccc2c1C(=O)c1c(O)c3c(c(O)c1C2=O)C[C@@](O)(C(C)=O)C[C@@H]3O[C@H]1C[C@H](N)[C@H](O)[C@H](C)O1 | 30.7* | 0.3 | 4.6 | -6.7 | 10.3
CCc1ccccc1NNC(=O)c1cc(C)on1 | -6.3 | -2.7 | 2.4 | -2.6 | 1.6
CCCNC(=O)Nc1ccc2c(c1)C(=O)N(C)C[C@@H](OC)[C@@H](C)CN(Cc1ccncc1)[C@H](C)CO2 | . | . | . | 1.5 | .
CCCCOc1ccc(C(=O)N2CCN(c3ccc(N4CCOCC4)nn3)CC2)cc1 | -8.0 | -2.4 | 5.3 | 3.2 | -1.5
COc1ccc(S(=O)(=O)Nc2ccc3c(c2)C(=O)N([C@H](C)CO)C[C@@H](C)[C@H](CN(C)C(=O)Nc2ccccc2)O3)cc1 | 1.1 | -0.3 | -0.1 | . | .
C[C@@H]1CN([C@@H](C)CO)C(=O)c2cc(NS(=O)(=O)c3ccc(F)cc3)ccc2O[C@@H](C)CCCCO[C@H]1CN(C)Cc1ccc(C(F)(F)F)cc1 | -1.6 | 27.9* | -2.8 | -4.6 | .
NC(=O)NC(=O)CSc1nnc(-c2ccco2)n1Cc1ccccc1 | . | . | . | 9.0 | -3.6
Cc1ccc(S(=O)(=O)N(C)C[C@H]2Oc3ncc(Br)cc3C(=O)N([C@H](C)CO)C[C@@H]2C)cc1 | -0.1 | 0.9 | -2.0 | 4.5 | -2.6
Cc1ccccc1N1CC(C(=O)N2CCc3ccccc32)CC1=O (stereo unspecified) | -0.2 | -2.7 | 2.5 | . | 2.4
Cc1ccc(S(=O)(=O)Nc2ccc3c(c2)C(=O)N([C@H](C)CO)C[C@@H](C)[C@H](CN(C)C(=O)Nc2ccc(F)cc2)OCCCC[C@H](C)O3)cc1 | 1.6 | 21.4* | 0.0 | -4.8 | .
COc1cccc(CN(C)Cc2nc3cc(C(F)(F)F)ccc3c(=O)[nH]2)c1 | 36.1* | -1.9 | 10.7 | 3.7 | 2.2
CCCN(C)C[C@H]1Oc2cc(C#CC3CC3)ccc2S(=O)(=O)N([C@@H](C)CO)C[C@H]1C | 3.5 | -2.8 | 1.9 | -7.8 | .
C[C@@H]1CCCCO[C@@H](CN(C)Cc2ccc(C(F)(F)F)cc2)[C@@H](C)CN([C@H](C)CO)C(=O)c2cc(N(C)C)ccc2O1 | 18.4 | 7.9 | 5.4 | 5.8 | 8.4
CC(C)CCOc1ccc(C(=O)N2CCCC2C(=O)O)cc1 (stereo unspecified) | -2.1 | 16.8* | 7.8 | -0.9 | -2.1
CCCn1c(SCC(=O)Nc2nccs2)nnc1-c1cccnc1 | . | . | . | 1.8 | 5.4
Cc1noc(C)c1NC(=O)N[C@H]1C=C[C@@H](CC(=O)Nc2ccccc2)O[C@@H]1CO | -0.7 | -0.5 | 3.1 | . | .
O=C(c1cnccn1)N1CC(=O)N2[C@@H](CO)[C@H](c3ccc(C#CC4CC4)cc3)[C@@H]2C1 | 0.3 | 23.1* | -0.6 | -8.0 | .
O=[N+]([O-])c1cc(-c2ccccc2)cc([N+](=O)[O-])c1O | -0.6 | 1.1 | -1.6 | 3.5 | -7.9
CC(C)N(C(=O)[C@H]1C[C@H](CC(=O)NCc2ccco2)C(=O)N2CCc3c([nH]c4cc(CCC(=O)N(C)C)ccc34)[C@]12C)C(C)C | 7.5 | 29.5* | 1.2 | 2.0 | -7.7
C[C@@H]1CCCCO[C@H](CN(C)Cc2ccc(C(F)(F)F)cc2)[C@@H](C)CN([C@@H](C)CO)C(=O)c2cc(N(C)C)ccc2O1 | 5.5 | -3.0 | 2.1 | . | .
Cc1ccc(-c2ccc(C(=O)O)o2)cc1Cl | 27.0* | 1.3 | -1.7 | -14.3 | -4.2
O=c1[nH][nH]c2c1[C@H](CCc1cccc(Cl)c1)O[C@H](C1CC1)C2 | -1.0 | 0.1 | 3.7 | 10.3 | .
CCCCCCCCN1C(=O)[C@H](CC(=O)NCC2CCCCC2)C[C@@]2(C(=O)OCC)CCCC=C12 | -3.7 | 0.5 | 0.9 | . | .

Compound activity as filed in PubChem BioAssay.
